The values below come from ChEMBL document CHEMBL1136882, “Mechanism-based inhibitors of serine proteases with high selectivity through optimization of S' subsite binding” (Bioorg Med Chem, 2009).

The source made the active and inactive calls. The rule behind the calls is not given here.

In test [1] the target is T1, Neutrophil elastase (Homo sapiens) (UniProt P08246).
T1 sequence (whole entry): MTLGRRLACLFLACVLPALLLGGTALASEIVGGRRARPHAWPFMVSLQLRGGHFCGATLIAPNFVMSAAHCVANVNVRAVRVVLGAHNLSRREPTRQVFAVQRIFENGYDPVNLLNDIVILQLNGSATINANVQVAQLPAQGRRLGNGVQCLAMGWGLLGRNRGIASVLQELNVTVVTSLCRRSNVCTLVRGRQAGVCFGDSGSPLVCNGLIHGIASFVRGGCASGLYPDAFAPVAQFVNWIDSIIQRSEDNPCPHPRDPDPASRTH
Put plainly: Inhibition of human neutrophil elastase assessed as ratio of observed rate constant to drug concentration by incubation method. Also noted: unit not given here. The gist of the method: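 HNE incubated with excess inhibitor in 0.1 M HEPES/0.5 M NaCl pH 7.25 with DMSO in a constant-temperature bath (stocks: 70 μM enzyme, 3.5 mM inhibitor). Aliquots taken over time and assayed with MeOSuc-AAPV-pNA, read at 410 nm for 60 s. kobs taken from ln([E]t/[E]0) = −kobs·t; reported as kobs/[I].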

The target of test [2] is T2, Myeloblastin (Homo sapiens) (UniProt P24158).
T2 sequence (whole entry): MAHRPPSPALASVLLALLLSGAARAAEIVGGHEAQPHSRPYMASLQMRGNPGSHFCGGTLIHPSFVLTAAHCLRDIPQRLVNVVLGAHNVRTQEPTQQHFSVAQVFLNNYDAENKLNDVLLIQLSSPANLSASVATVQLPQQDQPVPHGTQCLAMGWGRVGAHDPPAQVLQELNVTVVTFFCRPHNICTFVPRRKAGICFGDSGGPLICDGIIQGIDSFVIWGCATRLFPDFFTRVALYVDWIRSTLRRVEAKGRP
The experiment in a line: Inhibition of human PR3 at inhibitor to enzyme ratio of 500 after 30 mins. The gist of the method:
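PR3 (34.5 nM final, from 0.1 M phosphate pH 6.50 stock) preincubated 30 min with inhibitor at [I]/[E] 500 (8.62 μM final). Buffer 0.1 M HEPES/0.5 M NaCl pH 7.25 with DMSO and DTNB. Substrate Boc-Ala-Ala-NVa-SBzl; absorbance read at 410 nm for 2 min. % remaining activity = (v/v0)×100 against a DMSO-only run; duplicate or triplicate.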

Test [3] addresses T1, Neutrophil elastase (Homo sapiens). The experiment in a line: Inhibition of human neutrophil elastase at inhibitor to enzyme ratio of 500 after 30 mins. The gist of the method: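 HNE treated with inhibitor for 30 min at [I]/[E] ratio 500. Residual activity then measured with MeOSuc-AAPV-pNA in 0.1 M HEPES/0.5 M NaCl pH 7.25, reading absorbance at 410 nm.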
Test [4] shares this target. The experiment in a line: Inhibition of human neutrophil elastase assessed as ratio of kinact to Ki by progressive curve method. In a few lines: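 Progress curves run with 10 nM HNE and 105 μM MeOSuc-AAPV-pNA in 0.1 M HEPES/0.5 M NaCl pH 7.25, 2.5% DMSO, over several [I]/[E] ratios. p-Nitroaniline release followed continuously at 410 nm. kobs obtained by nonlinear fit of A vs t; kobs/[I] corrected for substrate concentration to give kinact/KI. Duplicate determinations.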

The target is the same in test [5]. The experiment in a line: Irreversible inhibition of human neutrophil elastase at 37 uM. The conditions noted are these: TDE = time-dependent effect. In a few lines: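 Inhibitor (37 μM) incubated with HNE (700 nM) in 0.1 M HEPES/0.5 M NaCl pH 7.25, 1% DMSO. Aliquots taken over time and assayed with MeOSuc-AAPV-pNA at 410 nm. Results plotted as percent remaining activity versus time.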

On to `CCC[C@H]1C(=O)N(C(CCC(=O)OC)Sc2ccc(NC(=O)NCCc3ccccc3)cc2)S(=O)(=O)N1C` (stereo partly drawn), for which the Ratio in test [1] worked out at 150. Moreover, in test [2], the inhibition entry is “inactive”. The inhibition result in test [3] is “Active”.

Consider `CCC[C@H]1C(=O)N(C(CCC(=O)OC)Sc2ccc(Cl)cc2)S(=O)(=O)N1C` (stereo partly drawn), for which, in test [1], the Ratio came to 20. In addition, the inhibition result in test [2] is “inactive”. The inhibition entry in test [3] is “Active”.

As to `CCC[C@H]1C(=O)N(C(CCC(=O)OC)Sc2ccc(OC)cc2)S(=O)(=O)N1C` (stereo partly drawn), in test [1], the Ratio was 70. For the same compound, the inhibition entry in test [2] is “inactive”. Also, the inhibition entry in test [3] is “Active”.

In the case of `COC(=O)CCC(Sc1ccc(Cl)cc1)N1C(=O)[C@H](CC(C)C)N(C)S1(=O)=O` (stereo partly drawn), the Ratio in test [4] was determined as 4580. The Activity result in test [5] is “tde”. Moreover, the inhibition entry in test [2] was “inactive”. Moreover, the inhibition entry in test [3] is “Active”.

`CCC[C@H]1C(=O)N(C(CCC(=O)OC)Sc2ccc(NC(=O)OC(C)(C)C)cc2)S(=O)(=O)N1C` (stereo partly drawn): in test [1], the Ratio was determined as 170. The inhibition result in test [2] is “inactive”. For the same compound, the inhibition entry in test [3] was “Active”.

`CCC[C@H]1C(=O)N(C(CCC(=O)OC)Sc2ccc(NC(=O)c3ccccc3C(=O)O)cc2)S(=O)(=O)N1C` (stereo partly drawn): the Ratio in test [1] came to 260. Also, in test [2], the inhibition entry was “inactive”. For the same compound, in test [3], the inhibition result is “Active”.

Turning to `CCC[C@H]1C(=O)N(C(CCC(=O)OC)Sc2ccc(NC(=O)CCC(=O)O)cc2)S(=O)(=O)N1C` (stereo partly drawn), the Ratio in test [1] amounted to 300. Moreover, the inhibition result in test [2] is “inactive”. Also, the inhibition result in test [3] was “Active”.

With `CCC[C@H]1C(=O)N(C(CCC(=O)OC)Sc2ccc(N)cc2)S(=O)(=O)N1C` (stereo partly drawn), in test [1], the Ratio was found to be 110. Further, in test [2], the inhibition result was “inactive”. Moreover, in test [3], the inhibition result was “Active”.

For `CCC[C@H]1C(=O)N(C(CCC(=O)OC)Sc2ccc(F)cc2)S(=O)(=O)N1C` (stereo partly drawn), the Ratio in test [1] turned out to be 320. Also, the inhibition result in test [2] was “inactive”. Moreover, in test [3], the inhibition result was “Active”.
